Assay [1] deals with MCF7. Kind of assay: Cytotoxicity against human MCF7 cells after 48 hrs by SRB binding assay. As to conditions: MCF7, 48 h. Format: functional, cell-based. In outline: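 Drug-sensitive MCF-7 cells seeded at ~15% confluency and allowed 24 h recovery. Exposed 48 h to graded concentrations. Survival measured by SRB binding as % decrease versus ethanol-vehicle controls, mean of triplicate wells.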
For orientation: In SRB staining, fixed cells bind dye roughly in proportion to their protein.

Assay [2] in a line: Cytotoxicity against MRP1 overexpressing human MCF7/VP cells after 48 hrs by SRB binding assay. It counts as functional, cell-based. In a few lines: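 MCF-7/VP (MRP1-expressing, Pgp-negative) cells seeded at ~15% confluency and allowed 24 h to attach. Exposed 48 h to graded concentrations without vincristine. Survival measured by SRB binding versus ethanol controls.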
The nature of assay [3]: Cytotoxicity against human T24 cells after 48 hrs by SRB binding assay. It counts as cell-based. As to conditions: T-24, 48 h.
Assay [4] is described as follows: Cytotoxicity against Pgp overexpressing human NCI/ADR cells after 48 hrs by SRB binding assay. It counts as functional, cell-based. As to conditions: NCI/ADR-RES. In outline:
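NCI/ADR (Pgp-overexpressing) cells seeded at ~15% confluency and allowed 24 h to attach. Exposed 48 h to graded concentrations, as solubility allowed, without vinblastine. Survival measured by sulforhodamine B binding as % decrease in SRB binding versus ethanol-vehicle controls, mean of three wells per condition.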

Assay [5] is described as follows: Growth inhibition of NCI/ADR cells expressing Pgp/MRP1. It counts as functional, cell-based. The conditions noted are these: Homo sapiens, NCI/ADR-RES. In outline: (§1)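 NCI/ADR (Pgp-overexpressing) or MCF-7/VP (MRP1-expressing, Pgp-negative) cells were seeded at about 15% confluency and allowed to attach for 24 h. They were then exposed for 48 h to varying compound concentrations, limited by solubility, without added vinca drug. Survival was read by sulforhodamine B binding against ethanol solvent controls. Each value is the mean of three equally treated wells.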

Assay [6] can be described thus: Growth inhibition of Pgp deficient MCF7/VP cells expressing MRP1. Format: functional, cell-based. As to conditions: Homo sapiens. In a few lines: as §1
In assay [7] the test system is MCF7. The assay can be described thus: Growth inhibition of Pgp deficient MCF7 cells expressing MRP1. Format: functional, cell-based. The conditions noted are these: Homo sapiens. In outline: as §1
The subject of another assay is A10. The assay can be described thus: Induction of microtubule loss in rat A10 cells at 5 uM after 24 hrs. Format: functional, cell-based.
The test system of assay [8] is HL-60. The assay can be described thus: Cell cycle arrest in HL60 cells assessed as accumulation in S phase at 80 nM. It counts as functional, Homo sapiens. In outline:
(§2)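 HL-60 cells exposed 24 or 48 h to drug or ethanol vehicle. Nuclei prepared by detergent-trypsin method: citrate/sucrose/DMSO buffer, trypsin, then trypsin inhibitor plus RNase A, then propidium iodide with spermine, 30 min at 4 °C. Filtered, resuspended, DNA content measured by flow cytometry. Percentages given for G0/G1, S and G2/M. Mean ± SEM.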

Assay [9] deals with HL-60. Kind of assay: Cell cycle arrest in HL60 cells assessed as accumulation in […] phase at 80 nM. It counts as functional, Homo sapiens. In a few lines: as §2
In assay [10] the test system is HL-60. The assay can be described thus: Cell cycle arrest in HL60 cells assessed as accumulation in G0/G1 phase at 80 nM. It counts as functional, Homo sapiens. In outline: as §2
For assay [11], the system named is HL-60. Kind of assay: Cell cycle arrest in HL60 cells assessed as accumulation in S phase at 200 nM. It counts as functional, Homo sapiens. In a few lines:
as §2

The subject of assay [12] is HL-60. The assay can be described thus: Cell cycle arrest in HL60 cells assessed as accumulation in G0/G1 phase at 200 nM. It counts as functional, Homo sapiens. In outline: as §2
Assay [13] has as its system HL-60. Kind of assay: Cell cycle arrest in HL60 cells assessed as accumulation in […] phase at 200 nM. Format: functional, Homo sapiens. In a few lines:
as §2

A further assay relates to NCI/ADR. Kind of assay: Inhibition of P-glycoprotein activity assessed as increase in accumulation of [3H]vinblastine in NCI/ADR cells. It counts as cell-based. The conditions noted are these: Homo sapiens.
The subject of assay [14] is HL-60. The assay can be described thus: Cell cycle arrest in HL60 cells assessed as accumulation in G0/G1 phase at 600 nM. Format: functional, Homo sapiens. In outline:
as §2

Assay [15] relates to HL-60. The assay can be described thus: Cell cycle arrest in HL60 cells assessed as accumulation in […] phase at 600 nM. It counts as functional, Homo sapiens. In outline: as §2
The subject of assay [16] is HL-60. The assay can be described thus: Cell cycle arrest in HL60 cells assessed as accumulation in S phase at 600 nM. Format: functional, Homo sapiens. In outline: as §2

Active and inactive are the calls of the source. No cut-off for these calls is given here.

The IC50 is the concentration that inhibits the measured activity by half. A higher IC50 goes with a need for much substance. For `COc1ccc(CCc2cn(Cc3ccccc3)c3nc(N)nc(C)c23)cc1`, the concentration for half-maximal inhibition (IC50) amounted to 13000 nM with MCF7 [1], 22700 nM in [2], 31700 nM in assay [3] and 21700 nM in assay [4].
For the compound `CC[C@]1(O)C[C@H]2CN(CCc3c([nH]c4ccccc34)[C@@](C(=O)OC)(c3cc4c(cc3OC)N(C=O)[C@H]3[C@@](O)(C(=O)OC)[C@H](OC(C)=O)[C@]5(CC)C=CCN6CC[C@]43[C@@H]65)C2)C1` [VINCRISTINE], the IC50 amounted to 100 nM in assay [5], 9.3 nM in [6] and 0.6 nM with MCF7 [7].
Regarding `COc1cccc(CCc2cn(Cc3ccccc3)c3nc(N)nc(C)c23)c1`, the IC50 in the assay with MCF7 [1] was 8000 nM; in [2], 22000 nM; in assay [3], 25000 nM; in assay [4], 5700 nM.
Take `CC[C@]1(O)C[C@@H]2CN(CCc3c([nH]c4ccccc34)[C@@](C(=O)OC)(c3cc4c(cc3OC)N(C)[C@H]3[C@@](O)(C(=O)OC)[C@H](OC(C)=O)[C@]5(CC)C=CCN6CC[C@]43[C@@H]65)C2)C1` [VINBLASTINE]: the IC50 was more than 375 nM in assay [5], 3 nM in assay [6] and 2.8 nM in the assay with MCF7 [7]. For the same compound, the result in the assay with A10 was Active. The values for the Activity in the assay on HL-60 [8], in the assay with HL-60 [9] and with HL-60 [10] were 6.6%, 10.1% and 83.3%, respectively.
In the case of `CC(=O)O[C@H]1C(=O)[C@@]2(C)[C@H]([C@H](OC(=O)c3ccccc3)[C@]3(O)C[C@H](OC(=O)[C@H](O)[C@@H](NC(=O)c4ccccc4)c4ccccc4)C(C)=C1C3(C)C)[C@]1(OC(C)=O)CO[C@@H]1C[C@@H]2O` [PACLITAXEL], the figures for the IC50 (in assay [5]; in [6]; in the assay on MCF7 [7]) were 2700 nM, 2.8 nM and 2.5 nM, respectively. Besides, the Activity stood at 22.2% in the assay on HL-60 [11], 67.3% in the assay with HL-60 [12] and 10.5% with HL-60 [13].
Turning to `Cc1nc(N)nc2c1c(CCc1ccccc1)cn2Cc1ccccc1`, the IC50 in the assay on MCF7 [1] is 10700 nM; in assay [2], 18300 nM; in assay [3], 12700 nM; in assay [4] it was 18200 nM.
In the case of `COc1ccccc1CCc1cn(Cc2ccccc2)c2nc(N)nc(C)c12`, the IC50 came out at 2300 nM with MCF7 [1], 2600 nM in [2], 2500 nM in assay [3] and 2700 nM in assay [4]. The Activity entry with NCI/ADR is “Dose-dependent effect”.
Regarding `COc1cc2c(c(OC)c1OC)-c1ccc(OC)c(=O)cc1[C@@H](NC(C)=O)CC2` [COLCHICINE], the Activity stood at 84.1% with HL-60 [14], 11.9% in the assay with HL-60 [15] and 4% in the assay with HL-60 [16].

Source of the values: ChEMBL document CHEMBL1145421, “Discovery of novel antitumor antimitotic agents that also reverse tumor resistance” (J Med Chem, 2007).
